The M2OR odorant receptor database

Experiments:
Settings in all cases: stereoisomer not certain
UniProt Q7TR71 = target: T1, UniProt Q7TR71
T1 sequence (whole entry): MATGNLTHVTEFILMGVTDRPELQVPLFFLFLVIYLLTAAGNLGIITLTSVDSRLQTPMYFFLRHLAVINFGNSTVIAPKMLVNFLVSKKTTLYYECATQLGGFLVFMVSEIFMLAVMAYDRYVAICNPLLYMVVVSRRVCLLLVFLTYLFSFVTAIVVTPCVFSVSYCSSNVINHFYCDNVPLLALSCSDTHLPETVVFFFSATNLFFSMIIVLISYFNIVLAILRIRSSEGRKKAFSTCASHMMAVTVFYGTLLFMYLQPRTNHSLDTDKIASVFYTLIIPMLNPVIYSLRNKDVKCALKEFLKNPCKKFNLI
Procedure, shortened: (§1)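 Assay methods differ from source to source, frequently being transient luciferase assays in mammalian cell lines. For each receptor–molecule pair, the label responsive (active) applies when the original authors judged the measured signal statistically different from baseline, and non-responsive (inactive) applies otherwise.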

UniProt Q7TR79 = target: T2, UniProt Q7TR79
T2 sequence (whole entry): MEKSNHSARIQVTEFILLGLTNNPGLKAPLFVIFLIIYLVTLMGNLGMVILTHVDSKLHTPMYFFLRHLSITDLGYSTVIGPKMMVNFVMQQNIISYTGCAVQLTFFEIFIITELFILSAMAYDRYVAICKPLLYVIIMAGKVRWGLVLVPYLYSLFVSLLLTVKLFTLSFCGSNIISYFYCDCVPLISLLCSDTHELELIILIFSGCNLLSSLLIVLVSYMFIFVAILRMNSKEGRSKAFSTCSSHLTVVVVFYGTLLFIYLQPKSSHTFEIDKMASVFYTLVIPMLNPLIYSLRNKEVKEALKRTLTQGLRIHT
Procedure, shortened: as §1

UniProt Q7TRA3 = target: T3, UniProt Q7TRA3
T3 sequence (whole entry): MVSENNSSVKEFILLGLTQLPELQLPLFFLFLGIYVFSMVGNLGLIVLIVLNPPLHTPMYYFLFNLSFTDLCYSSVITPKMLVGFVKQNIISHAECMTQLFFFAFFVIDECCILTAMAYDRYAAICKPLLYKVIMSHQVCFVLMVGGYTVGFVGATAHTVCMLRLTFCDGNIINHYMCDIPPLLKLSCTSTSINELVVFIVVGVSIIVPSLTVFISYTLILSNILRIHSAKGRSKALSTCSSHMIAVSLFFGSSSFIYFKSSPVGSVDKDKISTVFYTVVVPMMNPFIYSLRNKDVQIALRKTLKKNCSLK
Procedure, shortened: as §1

UniProt Q7TRE4 = target: T4, UniProt Q7TRE4
T4 sequence (whole entry): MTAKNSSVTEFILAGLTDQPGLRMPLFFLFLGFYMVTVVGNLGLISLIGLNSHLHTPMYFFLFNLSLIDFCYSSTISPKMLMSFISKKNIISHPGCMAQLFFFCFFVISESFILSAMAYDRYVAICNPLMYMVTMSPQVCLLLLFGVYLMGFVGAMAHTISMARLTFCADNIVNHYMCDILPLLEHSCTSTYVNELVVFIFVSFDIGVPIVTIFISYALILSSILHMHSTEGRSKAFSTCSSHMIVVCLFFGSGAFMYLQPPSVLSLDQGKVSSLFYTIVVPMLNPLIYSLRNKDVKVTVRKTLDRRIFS
Procedure, shortened: as §1

UniProt Q7TRW1 = target: T5, UniProt Q7TRW1
T5 sequence (whole entry): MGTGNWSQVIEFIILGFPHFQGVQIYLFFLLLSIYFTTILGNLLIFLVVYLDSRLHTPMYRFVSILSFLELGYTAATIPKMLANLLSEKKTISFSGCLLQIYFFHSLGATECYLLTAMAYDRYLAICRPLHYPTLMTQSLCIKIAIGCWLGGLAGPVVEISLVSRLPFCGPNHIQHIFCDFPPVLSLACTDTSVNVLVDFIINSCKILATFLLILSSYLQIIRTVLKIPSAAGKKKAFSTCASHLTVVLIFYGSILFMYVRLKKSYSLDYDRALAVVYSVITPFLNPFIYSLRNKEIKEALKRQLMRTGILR
Procedure, shortened: as §1

UniProt Q7TRX0 = target: T6, UniProt Q7TRX0
T6 sequence (whole entry): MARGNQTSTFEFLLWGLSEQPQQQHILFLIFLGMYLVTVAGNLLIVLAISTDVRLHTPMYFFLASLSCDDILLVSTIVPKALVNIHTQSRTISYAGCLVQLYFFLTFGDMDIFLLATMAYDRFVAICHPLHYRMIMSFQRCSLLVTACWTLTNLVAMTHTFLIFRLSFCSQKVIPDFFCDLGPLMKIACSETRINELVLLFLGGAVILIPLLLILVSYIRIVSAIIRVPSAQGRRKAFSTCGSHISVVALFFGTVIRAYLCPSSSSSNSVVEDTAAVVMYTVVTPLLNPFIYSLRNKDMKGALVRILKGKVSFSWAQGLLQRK
Procedure, shortened: as §1

UniProt Q7TRX1 = target: UniProt Q7TRX1
Procedure, shortened: as §1

UniProt Q8VEU7 = target: T7, UniProt Q8VEU7
T7 sequence (whole entry): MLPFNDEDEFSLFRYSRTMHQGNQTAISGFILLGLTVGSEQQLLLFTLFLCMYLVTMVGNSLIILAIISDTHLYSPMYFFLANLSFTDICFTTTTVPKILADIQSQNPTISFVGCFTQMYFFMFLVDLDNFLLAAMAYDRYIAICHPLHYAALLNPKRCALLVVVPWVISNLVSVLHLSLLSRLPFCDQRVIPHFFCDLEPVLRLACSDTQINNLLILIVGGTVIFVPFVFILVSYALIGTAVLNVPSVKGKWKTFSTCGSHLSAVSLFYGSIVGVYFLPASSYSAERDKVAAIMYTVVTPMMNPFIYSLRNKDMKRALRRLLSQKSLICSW
Procedure, shortened: as §1

UniProt Q8VF05 = target: T8, UniProt Q8VF05
T8 sequence (whole entry): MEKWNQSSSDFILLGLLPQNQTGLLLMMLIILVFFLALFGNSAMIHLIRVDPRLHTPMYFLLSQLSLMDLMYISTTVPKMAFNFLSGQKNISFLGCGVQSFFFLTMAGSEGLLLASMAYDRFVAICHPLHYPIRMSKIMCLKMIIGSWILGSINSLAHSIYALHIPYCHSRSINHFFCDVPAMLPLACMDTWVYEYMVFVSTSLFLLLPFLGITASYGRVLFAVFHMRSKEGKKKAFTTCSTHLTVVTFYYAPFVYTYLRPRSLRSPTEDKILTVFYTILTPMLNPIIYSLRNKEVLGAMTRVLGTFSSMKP
Procedure, shortened: as §1

UniProt Q7TRN9 = target: T9, UniProt Q7TRN9
T9 sequence (whole entry): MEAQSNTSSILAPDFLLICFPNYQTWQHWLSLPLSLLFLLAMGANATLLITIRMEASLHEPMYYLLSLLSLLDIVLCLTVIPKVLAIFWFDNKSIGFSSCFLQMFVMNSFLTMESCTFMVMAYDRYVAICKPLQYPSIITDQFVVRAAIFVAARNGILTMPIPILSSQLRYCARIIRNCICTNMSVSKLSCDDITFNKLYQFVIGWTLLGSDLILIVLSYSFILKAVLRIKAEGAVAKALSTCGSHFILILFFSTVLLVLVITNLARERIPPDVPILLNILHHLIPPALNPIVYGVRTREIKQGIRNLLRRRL
Procedure, shortened: as §1

UniProt Q7TRR8 = target: T10, UniProt Q7TRR8
T10 sequence (whole entry): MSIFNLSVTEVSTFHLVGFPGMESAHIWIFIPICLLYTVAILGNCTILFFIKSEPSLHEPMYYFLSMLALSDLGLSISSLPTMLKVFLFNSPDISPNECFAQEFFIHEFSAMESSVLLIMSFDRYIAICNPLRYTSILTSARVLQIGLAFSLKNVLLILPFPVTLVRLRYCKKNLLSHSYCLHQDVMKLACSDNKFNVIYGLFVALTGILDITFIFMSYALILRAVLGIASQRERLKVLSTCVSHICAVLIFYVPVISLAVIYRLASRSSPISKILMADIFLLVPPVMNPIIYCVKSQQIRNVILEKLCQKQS
Procedure, shortened: as §1

Measured: odorant receptor agonist call

UniProt Q7TRX1, sequence (Q7TRX1 as listed by the source): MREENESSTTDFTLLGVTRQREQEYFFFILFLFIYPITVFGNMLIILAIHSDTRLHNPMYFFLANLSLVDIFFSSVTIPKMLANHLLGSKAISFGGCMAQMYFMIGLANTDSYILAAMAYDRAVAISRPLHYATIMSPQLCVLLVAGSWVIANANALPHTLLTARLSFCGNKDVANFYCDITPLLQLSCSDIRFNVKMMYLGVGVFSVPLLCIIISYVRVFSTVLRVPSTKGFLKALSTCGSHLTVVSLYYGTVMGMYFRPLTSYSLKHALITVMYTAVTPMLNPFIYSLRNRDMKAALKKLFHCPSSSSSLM

CC(C)=CCCC(C)CCO (centres undefined)
active: UniProt Q7TRX1
inactive: UniProt Q7TR71 | UniProt Q7TR79 | UniProt Q7TRA3 | UniProt Q7TRE4 | UniProt Q7TRW1 | UniProt Q7TRX0 | UniProt Q8VEU7 | UniProt Q8VF05

CCCCCC1=C(C)CCC1=O
active: UniProt Q8VF05
inactive: UniProt Q7TR71 | UniProt Q7TR79 | UniProt Q7TRA3 | UniProt Q7TRE4 | UniProt Q7TRW1 | UniProt Q7TRX0 | UniProt Q8VEU7

CCCCCCC(C)=O
inactive: UniProt Q7TR71 | UniProt Q7TR79 | UniProt Q7TRA3 | UniProt Q7TRE4 | UniProt Q7TRW1 | UniProt Q7TRX0 | UniProt Q8VEU7 | UniProt Q8VF05

CCCCCCCO
active: UniProt Q8VF05
inactive: UniProt Q7TR71 | UniProt Q7TR79 | UniProt Q7TRA3 | UniProt Q7TRE4 | UniProt Q7TRN9 | UniProt Q7TRR8 | UniProt Q7TRW1 | UniProt Q7TRX0 | UniProt Q8VEU7

CCOC(=O)C(C)C
inactive: UniProt Q7TR71 | UniProt Q7TR79 | UniProt Q7TRA3 | UniProt Q7TRE4 | UniProt Q7TRW1 | UniProt Q7TRX0 | UniProt Q8VEU7
active: UniProt Q8VF05

CCCCCC(=O)CC
active: UniProt Q7TRX0 | UniProt Q8VF05
inactive: UniProt Q7TR71 | UniProt Q7TR79 | UniProt Q7TRA3 | UniProt Q7TRE4 | UniProt Q7TRW1 | UniProt Q8VEU7

CCCCCCCCS
inactive: UniProt Q7TR71 | UniProt Q7TR79 | UniProt Q7TRA3 | UniProt Q7TRE4 | UniProt Q7TRW1 | UniProt Q7TRX0 | UniProt Q8VEU7 | UniProt Q8VF05
